This sample holds only a part of the variants without activity.
B1: tRNA (parent)
chain: GUUCCGUUGGCGUAAUGGUAACGCGUCUCCCUCCUAAGGAGAAGACUGCGGGUUCGAGUCCCGUACGGAACG

Variants of: B1
Assay: yeast fitness relative to wild type (ratio to wild type); higher = fitter; tRNA-Arg(CCU), competitive growth, 37 C, YPD
Method in brief: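 The tRNA-Arg(CCU) gene variants were made by chemical synthesis with a 3% per-site mutation rate at 69 sites and inserted at the native genomic locus of Saccharomyces cerevisiae. After pooling, the strains were competed in YPD at 37°C for 24 hours in six parallel replicates. Gene amplicons from the start population and each end population were read by 100-nucleotide paired-end sequencing, and Darwinian fitness relative to wild type was taken from genotype frequency changes. Genotypes needed ≥ 100 starting reads, and estimates < 0.5 were set to 0.5.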

First: GUUCCGUUGGCGUAAUGGUAAGGCGUCUCCCUCCUAAGGAGAAGACUGCGGGUUCGAGUCCCGUCCGGAACG
Second: GUUCCGUUGGCGUAAUGGUAAGGGGUAUCCCUCCUAAGGAGAAGACUGCGGGUUCGAGUGCCGUACGGAACG
The yeast fitness of the first is higher: 0.863 for the first, 0.521 for the second.

First: GUUCCGUUGGCGUAAUGGUAAGGCGUCUCCCUCCUAAGGAGAAGCCUGCGGGUUCGAGUCCCGUACGGAACG
Second: GUUCCGUUGGCGUAAUGGUAAGGCGUGUCACGCCUAAGGAGAAGACUGCGGGUUGGAGUCCCGUACGGAACG
The yeast fitness of the first is higher: 0.583 for the first, at most 0.5 for the second.

GUUCCGUUGGCGUAAUGGUAAGGCGUCUCCCUCCUAAGGAGUAGACUGCGGGUUCGAGUCCCCUACGGAACG and GUUCCGUUGGCGUAAUGGUAAGGCGUCUCCCUCCUAUGGAGAAGACUGCGGGUUCGCGUCCCGUACGGAACG cannot be ordered by yeast fitness: at most 0.5 for the first, at most 0.5 for the second.

Compared with GUUCCGUUGGCGUAAUGGUAAGGCGUGUCCGUCCUAAGGAGAAGACUACGGGUUCGAGUCGCGUACGGUACG, GUUCCGUUGGCGUAAUGGUAAGGAGUCUCCCUCCUAAGGAGAAGACUGCGGGUUCGAGUCCCGUACGGAACG is higher in yeast fitness: at most 0.5 for the first, 0.673 for the second.

First: GUUCCGUUGGCGUAAUGGUAAGGGGUCUCCCUCCUAAGGAGAAGACCGCGGGUUCGAGUCCCGUACGGAACG
Second: GUUCCGUUGGCGUAAUGGUAAGGCGUCUCCCUCCUGGGGAGAAGACUGCGGGUUCGAGUGCCGUACGGGACG
The yeast fitness of the first is higher: 0.642 for the first, at most 0.5 for the second.

Compared with GUUCCGUUGGCGUAAUGGUAAGGCGUCUCCCUCCUAAGGAGCAGACUGCGGGUUCGAGUCCCGUACGGAACG, GUUCCGUUGGCGUAAUGGUAAGGCGUCUCCCUCCUAAGGAGAAGGUUGCGGGUUCGAGUCCCGUACGGAACG is higher in yeast fitness: 0.635 for the first, 0.644 for the second.

GUUCCGUUGGCGUAAUGGUAAGGCGUCUCCCUCCUCAGGAGAAGACUACGGGUUCGAGUCACGUAUGGAACG and GUUCCGUUGGCGUAAUGGUAAGGCGUCUCCCUCCUAAGGAGAUGACUGCGGAUCCUAGUCCCGCACGGAACG cannot be ordered by yeast fitness: at most 0.5 for the first, at most 0.5 for the second.

GUUCCGUUGGCGUAAUGGUAAAGCGUCUCCCUCCUAAGGAGAAGACUGCGGGGUCCAGUCCCGUACCGAACG and GUUCCGUUGGCGUAAUGGUAAGGGGUCUCCCUCCUAAGGAGAAGACUGCAGGUUCGAGUCCCGUAUGGCACG cannot be ordered by yeast fitness: at most 0.5 for the first, at most 0.5 for the second.

Going from GUUCCGUUGGCGUAAUGGUAAGGCGUAUCCCUCCUAAGGAGACGACUGCGGGUUCGAGUCCCGUACGGAACG to GUUCCGUUGGCGUAAUGGUAAGGCGUCUCCCUCCUAUGGAGAUGACUGCGGGUUCGAGUCCCGUCCGGAACG, the yeast fitness falls from 0.587 to at most 0.5.

GUUCCGUUGGCGUAAUGGUAAGGCGUGUGCCUCCUAAGGAGAAGACUGUGGGUUCGAGUCCCGUACGGAACG and GUUCCGUUGGCGUAAUGGUAAGGCGUCUCCCUCCUAAGGAGAAGACUGCGGGUUCGGGUCACGUACGGAACG cannot be ordered by yeast fitness: at most 0.5 for the first, at most 0.5 for the second.

Going from GUUCCGUUGGCGUAAUGGUAAGGCGUCUCCCUCCUAUGGAGAUGACUGCGGGUUCGAGUCCCGUACGGAACG to GUUCCGUUGGCGUAAUGGUAAGGCGUGUCCGUCCUAAGGAGAAGACUGCGGGUUCGAGUUCCGUACGGAACG, the yeast fitness falls from 0.502 to at most 0.5.

Compared with GUUCCGUUGGCGUAAUGGUAAAGCGUCUCCCUCCUAAGGAGAAGACAGCGGGUUCGAGUCCCGUAAGGAACG, GUUCCGUUGGCGUAAUGGUAAGGCGUCUCCCUCCUAAGGAGCAGACUGCGGGUUCGAGUCCCGUACGGAUCG is higher in yeast fitness: at most 0.5 for the first, 0.671 for the second.

Going from GUUCCGUUGGCGUAAUGGUAAGGCGUCUCCCUCCUGAGGAGAAGAUUGCGGGUUCGAGUCCCGUACGGAACG to GUUCCGUUGGCGUAAUGGUAAGGCGUUUCCCUCCUAAGGAGAAGACUGCGGGUUCGAGUCCCGUAUGGAACG, the yeast fitness falls from 0.709 to 0.701.

Going from GUUCCGUUGGCGUAAUGGUAAGGAGUCUCCCUCCUAAGGAGAACACUGCGAGUUCGACACCCGUACGGAACG to GUUCCGUUGGCGUAAUGGUAAGGCGUCUCCCUCCUAAGGAGAAGUCUCCGGGUUCGAGUCCCGUACGGAACG, the yeast fitness rises from at most 0.5 to 0.511.

First: GUUCCGUUGGCGUAAUGGUAAGGGGUCUCCCUCCUAAGGAGAAGACUGCGGGUACGAGUCCCGUACGGUACG
Second: GUUCCGUUGGCGUAAUGGUAAGGCGUUUCCCUCCUAAGGAGAAGACUGCGGGUUCGAGACCCGUACGGAACG
The yeast fitness of the first is lower: at most 0.5 for the first, 0.571 for the second.

First: GUUCCGUUGGCGUAAUGGUAAGGCGUCUCCCUCCUGAGGAGGAGACUGCGGGUUCGAGUCCCGUACGGAACG
Second: GUUCCGUUGGCGUAAUGGUAAGGCGUCUCCCUCCUAAGGAGAAGCCUGCGGGUUCGUGUCCAGUACGGAACG
The yeast fitness of the first is lower: 0.605 for the first, 0.716 for the second.

GUUCCGUUGGCGUAAUGGUAAGGUGUCUUCCUCCUAAGGAGUAGACUGCGGGUUCGAGUCCCGUACGGAACG and GUUCCGUUGGCGUAAUGGUAAGGCGUCUGCCUCCUAAGGAGCAGCCUGCGGGUUCGAGUCGCGUACGGUACG cannot be ordered by yeast fitness: at most 0.5 for the first, at most 0.5 for the second.

First: GUUCCGUUGGCGUAAUGGUAAGGCGUCUCCCUCCUAAGGAGAAGACUGCGGGUUCGAGUCCCGUACGGAGCG
Second: GUUCCGUUGGCGUAAUGGUAAGGCGUCUCCCUCCUGAGGAGAAGACUGCGGGUUGGAGUCCCGUACGGAACG
The yeast fitness of the first is higher: 0.86 for the first, at most 0.5 for the second.

GUUCCGUUGGCGUAAUGGUAAGGUGUCUCCCUCCUAAGGAGAAAACUGCGGGUUCGAGUCCCGUACGGAACG showed a yeast fitness of 0.555.

— the RNAGym collection of RNA variant scans (doi:10.1126/science.aae0568)
